For orientation: MIC means the least concentration at which growth counts as inhibited.

Converted amounts (≈) assume the structure as drawn.

Format in all cases: functional
In test [1] the test system is Aspergillus fumigatus. Nature of the test: Antifungal activity against Aspergillus fumigatus after 24 hrs by agar diffusion test. In outline: (§1)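 Disc diffusion: organism culture swabbed dry onto prepared agar plates; sterile 9.6 mm discs soaked in compound solution (stock 0.5 g in 10 ml DMF), dried and laid on the inoculated surface. Standard antimicrobial disc placed at the plate centre. Incubation at 37 °C for 24 h.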
In general terms: A growth-free zone around the sample is the usual read-out of agar diffusion tests.

Another test has as its system Candida albicans. Briefly: Antifungal activity against Candida albicans after 24 hrs by agar diffusion test. The method, boiled down: as §1
Test [2] concerns Aspergillus fumigatus. Briefly: Antifungal activity against Aspergillus fumigatus after 72 hrs. The method, boiled down:
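Microwell growth assay with conidia from 48 h Sabouraud agar cultures, final 5 × 10³ conidia per well. Medium-only and fluconazole-range controls included. Incubated at 23 °C for 72 h with growth checked every 24 h, then read as absorbance at 620 nm. Each concentration run in triplicate and the experiment repeated three times.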

The subject of another test is Pseudomonas aeruginosa. Briefly: Antibacterial activity against Pseudomonas aeruginosa after 24 hrs by agar diffusion test. The method, boiled down: as §1
Another test deals with Staphylococcus aureus. Briefly: Antibacterial activity against Staphylococcus aureus after 24 hrs by agar diffusion test. The method, boiled down: as §1

Turning to `CN(C/C=C/C#CC(C)(C)C)Cc1cccc2ccccc12` [TERBINAFINE], the “inhibition zone (IZ)” value in the test with Aspergillus fumigatus [1] and with Candida albicans was 10 mm/mg throughout.
As to `Clc1ccc(COC(Cn2ccnc2)c2ccc(Cl)cc2Cl)c(Cl)c1` (centres undefined) [MICONAZOLE], the MIC in the test on Aspergillus fumigatus [2] turned out to be 27.5 µg/mL (≈ 66.1 µM).
For `Cc1c(C(=O)/C=C/NNC(N)=S)c(C(=O)Nc2ccccc2)nn1-c1ccccc1`, the “inhibition zone (IZ)” value in the test on Aspergillus fumigatus [1] was determined as 0 mm/mg; in the test on Pseudomonas aeruginosa it was 8 mm/mg; in the test with Candida albicans, 12 mm/mg; in the test with Staphylococcus aureus, 10 mm/mg.
Take `CC(=O)c1c(C(=O)Nc2ccccc2)nn(-c2ccccc2)c1C`: the “inhibition zone (IZ)” value is recorded as 0 mm/mg in the test with Aspergillus fumigatus [1], 17 mm/mg in the test on Pseudomonas aeruginosa, 15 mm/mg in the test on Candida albicans and 21 mm/mg in the test with Staphylococcus aureus.
With `Cc1c(-c2ccc(Cl)cc2)nn2c(-c3c(C(=O)Nc4ccccc4)nn(-c4ccccc4)c3C)ccnc12`, the “inhibition zone (IZ)” value with Aspergillus fumigatus [1] stood at 0 mm/mg; in the test with Pseudomonas aeruginosa, 0 mm/mg; with Candida albicans, 10 mm/mg; in the test on Staphylococcus aureus it was 10 mm/mg.
On to `Cc1c(C(=O)/C=C/N(C)C)c(C(=O)Nc2ccccc2)nn1-c1ccccc1`, for which the “inhibition zone (IZ)” value was found to be 0 mm/mg in the test on Aspergillus fumigatus [1], 14 mm/mg in the test on Pseudomonas aeruginosa, 15 mm/mg in the test on Candida albicans and 14 mm/mg in the test on Staphylococcus aureus.
For the compound `Cc1c(-c2ccon2)c(C(=O)Nc2ccccc2)nn1-c1ccccc1`, the “inhibition zone (IZ)” value in the test with Aspergillus fumigatus [1] was 0 mm/mg; in the test with Pseudomonas aeruginosa it was 13 mm/mg; in the test on Candida albicans it was 13 mm/mg; in the test with Staphylococcus aureus, 13 mm/mg.
On to `Cc1c(-c2ccnc3nncn23)c(C(=O)Nc2ccccc2)nn1-c1ccccc1`, for which the “inhibition zone (IZ)” value in the test with Aspergillus fumigatus [1] is given as 0 mm/mg; with Pseudomonas aeruginosa it was 13 mm/mg; with Candida albicans, 12 mm/mg; in the test with Staphylococcus aureus it was 13 mm/mg.
As for `Cc1c(-c2csc(N)n2)c(C(=O)Nc2ccccc2)nn1-c1ccccc1`, the “inhibition zone (IZ)” value in the test with Aspergillus fumigatus [1] worked out at 0 mm/mg; with Pseudomonas aeruginosa, 18 mm/mg; in the test on Candida albicans, 13 mm/mg; in the test on Staphylococcus aureus, 13 mm/mg.
Turning to `Cc1c(C(=O)CBr)c(C(=O)Nc2ccccc2)nn1-c1ccccc1`, the “inhibition zone (IZ)” value in the test with Aspergillus fumigatus [1] is recorded as 12 mm/mg; with Pseudomonas aeruginosa, 20 mm/mg; with Candida albicans, 16 mm/mg; in the test on Staphylococcus aureus, 18 mm/mg. For the same compound, in the test on Aspergillus fumigatus [2], 25 µg/mL (≈ 62.8 µM) was the least that counted as inhibitory (MIC).
As to `Cc1c(C(=O)CC2C(=O)CC(C)(C)CC2=O)c(C(=O)Nc2ccccc2)nn1-c1ccccc1`, the “inhibition zone (IZ)” value in the test on Aspergillus fumigatus [1] is 0 mm/mg; in the test on Pseudomonas aeruginosa it was 0 mm/mg; in the test with Candida albicans, 10 mm/mg; with Staphylococcus aureus it was 11 mm/mg.
As for `Cc1c(-c2cc[nH]n2)c(C(=O)Nc2ccccc2)nn1-c1ccccc1`, the “inhibition zone (IZ)” value with Aspergillus fumigatus [1] was 0 mm/mg; in the test on Pseudomonas aeruginosa, 13 mm/mg; in the test with Candida albicans, 12 mm/mg; in the test on Staphylococcus aureus, 13 mm/mg.
Consider `Cc1c(-c2cnc3ccccc3n2)c(C(=O)Nc2ccccc2)nn1-c1ccccc1`, for which the “inhibition zone (IZ)” value in the test on Aspergillus fumigatus [1] turned out to be 0 mm/mg; in the test on Pseudomonas aeruginosa it was 10 mm/mg; in the test on Candida albicans, 10 mm/mg; in the test on Staphylococcus aureus, 11 mm/mg.
Compound `C[C@@H]1[C@H](O)[C@@H](C)/C=C/C=C/C=C/C=C/C=C/C=C/C=C/[C@H](O[C@@H]2O[C@H](C)[C@@H](O)[C@H](N)[C@@H]2O)C[C@@H]2O[C@](O)(C[C@@H](O)C[C@@H](O)[C@H](O)CC[C@@H](O)C[C@@H](O)CC(=O)O[C@H]1C)C[C@H](O)[C@H]2C(=O)O` [AMPHOTERICIN B] had an MIC against Aspergillus fumigatus [2] of 11 µg/mL (≈ 11.9 µM).
Take `O=C(N[C@H](CO)[C@H](O)c1ccc([N+](=O)[O-])cc1)C(Cl)Cl` [CHLORAMPHENICOL]: the figures for the “inhibition zone (IZ)” value with Pseudomonas aeruginosa and with Staphylococcus aureus were 20 mm/mg and 21 mm/mg, respectively.
With `Cc1c(-c2ccccc2)nn2c(-c3c(C(=O)Nc4ccccc4)nn(-c4ccccc4)c3C)ccnc12`, the “inhibition zone (IZ)” value in the test with Aspergillus fumigatus [1] is recorded as 0 mm/mg; in the test with Pseudomonas aeruginosa, 0 mm/mg; with Candida albicans, 10 mm/mg; with Staphylococcus aureus it was 8 mm/mg.
Consider `Cc1c(-c2cnc3sc4ccccc4n23)c(C(=O)Nc2ccccc2)nn1-c1ccccc1`, for which the “inhibition zone (IZ)” value in the test on Aspergillus fumigatus [1] was 0 mm/mg; in the test with Pseudomonas aeruginosa it was 10 mm/mg; in the test on Candida albicans, 12 mm/mg; in the test on Staphylococcus aureus, 12 mm/mg.

For the origin of these results see ChEMBL document CHEMBL1144700, “Synthesis of new N-phenylpyrazole derivatives with potent antimicrobial activity” (2008).
